Reference: the M2OR odorant receptor database
Positions count from the first letter of the chain named.

What was measured:
Conditions in all cases: stereoisomer not certain
OR56B4 (Homo sapiens) = molecular target: T1, OR56B4 (Homo sapiens) (UniProt Q8NH76)
T1 sequence (whole entry): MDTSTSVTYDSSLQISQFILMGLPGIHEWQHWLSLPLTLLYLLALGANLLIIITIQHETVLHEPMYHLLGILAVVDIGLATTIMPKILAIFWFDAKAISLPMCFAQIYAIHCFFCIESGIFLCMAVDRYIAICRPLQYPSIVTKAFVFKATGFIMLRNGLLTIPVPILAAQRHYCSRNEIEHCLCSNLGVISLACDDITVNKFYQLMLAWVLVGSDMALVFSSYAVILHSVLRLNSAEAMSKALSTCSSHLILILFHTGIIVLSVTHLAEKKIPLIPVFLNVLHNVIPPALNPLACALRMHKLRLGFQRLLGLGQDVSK
Outline: (§1)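 Assay methods differ from source to source, frequently being transient luciferase assays in mammalian cell lines. For each receptor–molecule pair, the label responsive (active) applies when the original authors judged the measured signal statistically different from baseline, and non-responsive (inactive) applies otherwise.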

OR5A1 (Homo sapiens) = molecular target: T2, OR5A1 (Homo sapiens) (UniProt Q8NGJ0)
T2 sequence (whole entry): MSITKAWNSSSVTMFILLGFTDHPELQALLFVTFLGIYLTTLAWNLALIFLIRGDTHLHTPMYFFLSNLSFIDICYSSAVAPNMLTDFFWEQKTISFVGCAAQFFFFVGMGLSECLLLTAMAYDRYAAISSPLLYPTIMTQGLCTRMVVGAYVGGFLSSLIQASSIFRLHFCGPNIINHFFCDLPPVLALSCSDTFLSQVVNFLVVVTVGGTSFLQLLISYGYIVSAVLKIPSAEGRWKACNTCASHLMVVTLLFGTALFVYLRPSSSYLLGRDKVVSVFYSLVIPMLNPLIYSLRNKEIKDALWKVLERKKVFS
Outline: as §1

OR5A2 (Homo sapiens) = molecular target: T3, OR5A2 (Homo sapiens) (UniProt Q8NGI9)
T3 sequence (whole entry): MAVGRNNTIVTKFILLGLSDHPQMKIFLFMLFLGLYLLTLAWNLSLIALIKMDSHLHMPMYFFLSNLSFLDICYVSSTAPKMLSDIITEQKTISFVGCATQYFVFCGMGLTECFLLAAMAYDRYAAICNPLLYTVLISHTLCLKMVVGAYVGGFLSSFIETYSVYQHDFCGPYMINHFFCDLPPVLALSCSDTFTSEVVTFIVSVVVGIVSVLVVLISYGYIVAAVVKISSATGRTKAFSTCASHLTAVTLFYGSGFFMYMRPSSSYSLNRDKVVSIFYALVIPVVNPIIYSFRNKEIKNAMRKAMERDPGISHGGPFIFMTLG
Outline: as §1

OR5AC1 (Homo sapiens) = OR5AC1 (Homo sapiens) (UniProt P0C628)
Outline: as §1

OR5AC2 (Homo sapiens) = molecular target: T4, OR5AC2 (Homo sapiens) (UniProt Q9NZP5)
T4 sequence (whole entry): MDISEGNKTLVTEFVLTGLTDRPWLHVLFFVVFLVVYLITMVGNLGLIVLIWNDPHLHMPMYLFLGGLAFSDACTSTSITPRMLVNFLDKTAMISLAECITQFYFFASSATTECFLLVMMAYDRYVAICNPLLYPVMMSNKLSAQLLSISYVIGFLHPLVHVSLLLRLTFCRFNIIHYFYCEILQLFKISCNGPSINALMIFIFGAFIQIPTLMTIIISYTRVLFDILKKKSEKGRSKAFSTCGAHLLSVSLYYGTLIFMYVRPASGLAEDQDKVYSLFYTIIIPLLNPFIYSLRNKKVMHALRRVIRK
Outline: as §1

OR5AK2 (Homo sapiens) = molecular target: T5, OR5AK2 (Homo sapiens) (UniProt Q8NH90)
T5 sequence (whole entry): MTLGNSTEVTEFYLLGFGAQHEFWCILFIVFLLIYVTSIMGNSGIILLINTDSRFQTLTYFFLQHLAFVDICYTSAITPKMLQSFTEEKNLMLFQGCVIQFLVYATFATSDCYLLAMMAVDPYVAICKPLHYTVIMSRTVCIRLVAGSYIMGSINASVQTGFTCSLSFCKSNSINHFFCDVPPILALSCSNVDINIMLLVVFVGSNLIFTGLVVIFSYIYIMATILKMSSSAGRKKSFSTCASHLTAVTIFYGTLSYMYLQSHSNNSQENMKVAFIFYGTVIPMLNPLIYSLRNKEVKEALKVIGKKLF
Outline: as §1

OR5AL1 (Homo sapiens) = OR5AL1 (Homo sapiens) (UniProt P0C617)
Outline: as §1

OR5AN1 (Homo sapiens) = molecular target: T6, OR5AN1 (Homo sapiens) (UniProt Q8NGI8)
T6 sequence (whole entry): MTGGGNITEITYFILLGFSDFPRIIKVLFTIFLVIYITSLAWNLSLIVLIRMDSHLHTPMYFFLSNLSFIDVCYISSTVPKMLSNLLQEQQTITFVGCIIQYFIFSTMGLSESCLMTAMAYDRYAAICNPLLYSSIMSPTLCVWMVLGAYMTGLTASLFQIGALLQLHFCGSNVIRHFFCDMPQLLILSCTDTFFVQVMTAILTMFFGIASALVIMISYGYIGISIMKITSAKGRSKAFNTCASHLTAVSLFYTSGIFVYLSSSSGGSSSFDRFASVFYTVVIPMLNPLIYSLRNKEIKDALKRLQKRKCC
Outline: as §1

OR5AP2 (Homo sapiens) = molecular target: T7, OR5AP2 (Homo sapiens) (UniProt Q8NGF4)
T7 sequence (whole entry): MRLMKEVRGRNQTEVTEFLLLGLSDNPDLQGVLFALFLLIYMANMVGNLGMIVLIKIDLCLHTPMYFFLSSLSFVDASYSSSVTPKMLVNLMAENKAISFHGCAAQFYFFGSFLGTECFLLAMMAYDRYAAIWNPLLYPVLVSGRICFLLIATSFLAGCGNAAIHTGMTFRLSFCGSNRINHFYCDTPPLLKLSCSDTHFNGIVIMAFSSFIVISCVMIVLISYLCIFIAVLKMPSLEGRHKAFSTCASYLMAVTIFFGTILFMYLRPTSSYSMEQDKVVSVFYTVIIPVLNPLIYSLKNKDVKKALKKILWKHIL
Outline: as §1

OR5AR1 (Homo sapiens) = molecular target: T8, OR5AR1 (Homo sapiens) (UniProt Q8NGP9)
T8 sequence (whole entry): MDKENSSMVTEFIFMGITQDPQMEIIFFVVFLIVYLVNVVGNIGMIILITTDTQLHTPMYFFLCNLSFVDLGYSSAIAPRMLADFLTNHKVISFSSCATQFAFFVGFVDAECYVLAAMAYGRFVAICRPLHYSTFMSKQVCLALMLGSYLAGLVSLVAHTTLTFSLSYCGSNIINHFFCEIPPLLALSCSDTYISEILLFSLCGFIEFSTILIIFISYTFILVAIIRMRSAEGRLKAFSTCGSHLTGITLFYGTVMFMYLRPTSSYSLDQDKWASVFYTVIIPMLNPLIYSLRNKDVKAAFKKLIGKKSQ
Outline: as §1

OR5AS1 (Homo sapiens) = molecular target: T9, OR5AS1 (Homo sapiens) (UniProt Q8N127)
T9 sequence (whole entry): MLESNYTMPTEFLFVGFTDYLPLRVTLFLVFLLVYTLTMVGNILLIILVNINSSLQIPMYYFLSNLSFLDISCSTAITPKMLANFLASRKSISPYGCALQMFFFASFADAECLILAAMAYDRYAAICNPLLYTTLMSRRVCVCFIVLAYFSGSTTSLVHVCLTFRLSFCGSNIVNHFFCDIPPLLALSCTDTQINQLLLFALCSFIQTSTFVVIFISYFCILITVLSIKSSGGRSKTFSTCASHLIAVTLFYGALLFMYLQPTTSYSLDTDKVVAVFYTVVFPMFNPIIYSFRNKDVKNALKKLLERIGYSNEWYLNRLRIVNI
Outline: as §1

OR5AU1 (Homo sapiens) = molecular target: T10, OR5AU1 (Homo sapiens) (UniProt Q8NGC0)
T10 sequence (whole entry): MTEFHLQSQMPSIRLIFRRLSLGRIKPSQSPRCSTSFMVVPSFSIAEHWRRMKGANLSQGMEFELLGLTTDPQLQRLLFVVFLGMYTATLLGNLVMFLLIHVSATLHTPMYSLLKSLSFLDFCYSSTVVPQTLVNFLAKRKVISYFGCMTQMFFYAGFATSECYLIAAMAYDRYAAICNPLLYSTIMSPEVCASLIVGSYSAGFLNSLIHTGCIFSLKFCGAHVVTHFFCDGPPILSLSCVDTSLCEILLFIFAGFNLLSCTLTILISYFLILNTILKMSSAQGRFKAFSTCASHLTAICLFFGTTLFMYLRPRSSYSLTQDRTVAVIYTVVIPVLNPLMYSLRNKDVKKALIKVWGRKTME
Outline: as §1

OR5B12 (Homo sapiens) = molecular target: T11, OR5B12 (Homo sapiens) (UniProt Q96R08)
T11 sequence (whole entry): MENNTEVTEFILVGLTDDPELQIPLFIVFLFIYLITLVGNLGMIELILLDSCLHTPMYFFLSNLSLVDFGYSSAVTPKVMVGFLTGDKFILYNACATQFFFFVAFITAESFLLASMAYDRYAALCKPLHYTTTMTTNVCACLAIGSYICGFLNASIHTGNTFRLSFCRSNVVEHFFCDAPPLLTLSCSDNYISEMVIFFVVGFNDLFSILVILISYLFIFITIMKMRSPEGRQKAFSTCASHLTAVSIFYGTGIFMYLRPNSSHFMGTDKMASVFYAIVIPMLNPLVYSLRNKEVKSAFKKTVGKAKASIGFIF
Outline: as §1

OR5B17 (Homo sapiens) = molecular target: T12, OR5B17 (Homo sapiens) (UniProt Q8NGF7)
T12 sequence (whole entry): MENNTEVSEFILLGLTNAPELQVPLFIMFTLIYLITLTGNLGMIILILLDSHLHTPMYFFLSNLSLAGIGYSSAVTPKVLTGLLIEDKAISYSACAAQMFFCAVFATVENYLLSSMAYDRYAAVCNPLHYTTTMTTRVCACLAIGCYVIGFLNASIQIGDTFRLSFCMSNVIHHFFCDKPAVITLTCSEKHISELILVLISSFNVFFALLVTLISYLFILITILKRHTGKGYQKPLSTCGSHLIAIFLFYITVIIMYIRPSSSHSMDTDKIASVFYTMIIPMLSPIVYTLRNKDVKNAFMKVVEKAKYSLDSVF
Outline: as §1

OR5B2 (Homo sapiens) = molecular target: T13, OR5B2 (Homo sapiens) (UniProt Q96R09)
T13 sequence (whole entry): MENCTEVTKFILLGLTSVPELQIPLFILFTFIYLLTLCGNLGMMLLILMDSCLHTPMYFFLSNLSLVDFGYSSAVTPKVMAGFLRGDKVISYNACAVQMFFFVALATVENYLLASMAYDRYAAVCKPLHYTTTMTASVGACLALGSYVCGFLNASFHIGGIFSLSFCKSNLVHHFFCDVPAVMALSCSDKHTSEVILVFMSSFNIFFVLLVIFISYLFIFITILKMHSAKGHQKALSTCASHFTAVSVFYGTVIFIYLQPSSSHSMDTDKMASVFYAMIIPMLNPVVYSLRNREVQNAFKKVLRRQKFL
Outline: as §1

OR5B21 (Homo sapiens) = molecular target: T14, OR5B21 (Homo sapiens) (UniProt A6NL26)
T14 sequence (whole entry): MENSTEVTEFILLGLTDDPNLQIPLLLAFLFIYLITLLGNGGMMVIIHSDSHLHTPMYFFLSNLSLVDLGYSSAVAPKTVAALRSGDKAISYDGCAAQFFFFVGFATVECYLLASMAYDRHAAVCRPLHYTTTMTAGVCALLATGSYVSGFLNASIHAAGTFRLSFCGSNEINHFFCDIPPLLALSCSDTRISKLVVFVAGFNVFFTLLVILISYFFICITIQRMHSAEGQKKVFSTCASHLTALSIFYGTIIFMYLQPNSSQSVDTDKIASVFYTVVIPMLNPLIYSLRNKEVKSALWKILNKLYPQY
Outline: as §1

OR5B3 (Homo sapiens) = molecular target: T15, OR5B3 (Homo sapiens) (UniProt Q8NH48)
T15 sequence (whole entry): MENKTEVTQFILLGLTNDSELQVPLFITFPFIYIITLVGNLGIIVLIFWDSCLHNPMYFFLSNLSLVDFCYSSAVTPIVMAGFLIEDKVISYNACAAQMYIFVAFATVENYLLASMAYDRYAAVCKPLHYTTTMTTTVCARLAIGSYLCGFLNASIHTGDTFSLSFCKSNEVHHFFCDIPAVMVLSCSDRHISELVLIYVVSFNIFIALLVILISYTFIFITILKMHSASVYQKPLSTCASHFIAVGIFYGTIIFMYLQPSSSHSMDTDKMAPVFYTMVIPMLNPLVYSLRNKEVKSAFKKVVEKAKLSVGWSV
Outline: as §1

OR5A1 D183N = tested on: T16, OR5A1 D183N
T16 sequence (whole entry): T2 sequence (whole entry) with D183N
Outline: as §1

OR5B2 E6D = tested on: T17, OR5B2 E6D
T17 sequence (whole entry): T13 sequence (whole entry) with E6D
Outline: as §1

OR5B3 I198V G247A = tested on: T18, OR5B3 I198V G247A
T18 sequence (whole entry): T15 sequence (whole entry) with I198V, G247A
Outline: as §1

Measured: odorant receptor agonist call

OR5AL1 (Homo sapiens), sequence (P0C617 whole entry): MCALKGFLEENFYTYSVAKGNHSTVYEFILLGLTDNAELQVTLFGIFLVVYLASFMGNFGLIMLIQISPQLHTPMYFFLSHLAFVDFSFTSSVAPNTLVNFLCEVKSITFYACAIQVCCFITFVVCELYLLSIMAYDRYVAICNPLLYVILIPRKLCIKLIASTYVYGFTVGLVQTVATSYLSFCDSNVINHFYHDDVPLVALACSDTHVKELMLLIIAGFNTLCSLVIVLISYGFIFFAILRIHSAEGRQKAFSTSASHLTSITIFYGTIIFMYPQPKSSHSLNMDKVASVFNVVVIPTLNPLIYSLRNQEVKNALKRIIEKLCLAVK
OR5AC1 (Homo sapiens), sequence (P0C628 whole entry): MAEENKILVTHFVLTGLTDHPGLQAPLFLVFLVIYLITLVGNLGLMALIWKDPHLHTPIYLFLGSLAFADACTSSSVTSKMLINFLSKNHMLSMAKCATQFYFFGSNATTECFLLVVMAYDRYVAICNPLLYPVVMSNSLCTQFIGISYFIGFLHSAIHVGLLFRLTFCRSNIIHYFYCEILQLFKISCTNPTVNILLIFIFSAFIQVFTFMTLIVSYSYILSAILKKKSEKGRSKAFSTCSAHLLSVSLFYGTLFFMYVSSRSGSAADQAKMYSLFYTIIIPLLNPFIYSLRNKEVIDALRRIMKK

CC1CCCCCCCCCCCCC(=O)C1 (stereo unspecified)
active: OR5AN1 (Homo sapiens)
not listed: OR5A1 D183N | OR5B2 E6D | OR5B3 I198V G247A
inactive: all other assays above

CC(CC=O)c1ccc(C(C)(C)C)cc1 (stereo unspecified)
inactive: OR5AC2 (Homo sapiens) | OR5B17 (Homo sapiens)

Cc1cnc(C)c(C)n1
not listed: OR5AC1 (Homo sapiens) | OR5AL1 (Homo sapiens)
inactive: all other assays above

CCCCCC(S)C(C)CO (stereo unspecified)
not listed: OR5AC1 (Homo sapiens) | OR5AL1 (Homo sapiens) | OR5A1 D183N | OR5B2 E6D | OR5B3 I198V G247A
inactive: all other assays above

CC(=O)c1c(C)c([N+](=O)[O-])c(C(C)(C)C)c([N+](=O)[O-])c1C
active: OR5AN1 (Homo sapiens)
not listed: OR5A1 D183N | OR5B2 E6D | OR5B3 I198V G247A
inactive: all other assays above

COc1ccc(C)cc1
inactive: OR5AC2 (Homo sapiens) | OR5B17 (Homo sapiens)
